Published values from different studies.
Protocols differ between the studies behind these lines.
Target: AP2-associated protein kinase 1 (AAK1, Homo sapiens, UniProt Q2M2I8)

CC(=O)N1CCC(c2ccc(C(=O)NC(=N)N)cc2C(F)(F)F)CC1  remaining binding (binding; 1 µM): 100%
CCN1CCN(Cc2ccc(C(=O)Nc3ccc(C)c(Oc4ccc5c(c4)CC(=O)N5)c3)cc2C(F)(F)F)CC1  remaining binding (binding, competition with immobilised ligand; 1 µM): 100%
Cc1nccc(COC(=O)N2C[C@@H]3[C@@H](CNC(=O)c4ccc5[nH]nnc5c4)[C@@H]3C2)n1  remaining binding (binding; 1 µM): 100%
O=C(Nc1c[nH]nc1C(=O)NC1CCNCC1)c1cc(F)cc(F)c1  remaining binding (binding, competition with immobilised ligand; 1 µM): 100%
CNC(=O)[C@@H]1CC[C@@H](n2c(-c3ccc4cnccc4c3)nc3ccc(C(=O)NCc4cccc(C(N)=O)c4)cc32)C1  remaining binding (binding, competition with immobilised ligand; 1 µM): 93%
CN(C)c1nccc(-c2cnc3ncccn23)n1  remaining binding (binding; 1 µM): 88%
O=C(NCc1ncc(C(F)(F)F)cc1Cl)c1ccc2c(c1)C1(CCS(=O)(=O)CC1)[C@@H](C1CC1)N2S(=O)(=O)c1ccc(F)cc1  remaining binding (binding; 1 µM): 100%
O=C(c1ccc(Nc2ncc(Cl)c(-c3cc4ccccc4s3)n2)cc1)N1CCC(N2CCCC2)CC1  remaining binding (binding, competition with immobilised ligand; 1 µM): 29%
Nc1ncc2c(n1)-c1c([nH]c3ccc(C#CC4CC4)cc13)CCCC2  remaining binding (binding, competition with immobilised ligand; 1 µM): 92%
CCc1ccccc1C(=O)Nc1n[nH]c2c(C)c(F)c(C3C(C#N)=C(C)N(C)C(C)=C3C#N)cc12  remaining binding (binding; 1 µM): 81%
C[C@@H](c1ccc(-n2cnc3c(N)ncnc32)cc1)N1CCc2nn(C)c(Cc3ccccc3)c2C1=O  remaining binding (binding, competition with immobilised ligand; 0.1 µM): 98%
CC(=O)C1=C(C)N(c2cccc(C(F)(F)F)c2)C(=O)N[C@@H]1c1ccc(C#N)nc1  remaining binding (binding; 1 µM): 100%
CN(C)c1ncc(F)c(-c2cnn3ncccc23)n1  remaining binding (binding; 1 µM): 89%
O=C(NCCCN1CCOCC1)c1ccc(Nc2ncc(Cl)c(-c3ccc(Cl)s3)n2)cc1  remaining binding (binding, competition with immobilised ligand; 1 µM): 35%
CN(C)c1nccc(-c2cnn3ncccc23)n1  remaining binding (binding; 1 µM): 75%
CN(C(=O)c1ccccc1)c1cc(N(C)c2ccc3c(c2)CCc2ccc(C(=O)NCCN4CCOCC4)cc2C3=O)ccc1F  remaining binding (binding; 1 µM): 100%
CN(CCCC(F)(F)F)c1nccc(-c2cnn3ncccc23)n1  remaining binding (binding; 1 µM): 100%
COc1ncc2cc3ccccc3nc2c1C#N  remaining binding (cell-free assay, competition with immobilised ligand; 5 µM): 96%
N[C@H]1CCN(c2nccc(-c3cnn4ncccc34)n2)C1  remaining binding (binding; 1 µM): 91%
COc1cnc(Nc2cccc(S(N)(=O)=O)c2)nc1N1CCN(c2ccccc2)C(=O)C1  remaining binding (binding, competition with immobilised ligand; 1 µM): 84%
C[C@@H]1CCN(c2nccc(-c3cnn4ncccc34)n2)C1  remaining binding (binding; 1 µM): 71%
O=C(c1ccc(Nc2ncc(Cl)c(-c3ccc(Cl)s3)n2)cc1)N1CCC(N2CCCC2)CC1  remaining binding (binding, competition with immobilised ligand; 1 µM): 41%
